The structures appear in SMILES notation. A value given as a limit tells only on which side of the number the result lay.

The EC50 is the midpoint of the concentration-response curve.

The test system of experiment [1] is Human immunodeficiency virus 2. The experiment in a line: Antiviral activity against HIV-2 infected with LAV-2 EHO. It is filed as functional, organism-based.
Experiment [2] relates to HuT78. Kind of experiment: Giant-cell formation between persistently HIV-1 infected HUT-78 cells and uninfected MOLT-4 cells. It is filed as functional, cell-based. In outline: (§1)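 MOLT-4 cells were co-cultured with an equal number of HUT-78 cells persistently infected with HIV-1 IIIB or HIV-2 ROD, with varying compound concentrations. Syncytia were counted by flow cytofluorography after 24 h. EC50 is the concentration giving 50% protection against giant-cell formation.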

Experiment [3] relates to Human immunodeficiency virus 1. Kind of experiment: Antiviral activity against HIV-1 infected with HIV-1HE. In kind it is functional, organism-based.
In experiment [4] the test system is Human immunodeficiency virus 1. The experiment in a line: Antiviral activity against HIV-1 infected with […]. In kind it is functional, organism-based.
Experiment [5] relates to Human immunodeficiency virus 1. Kind of experiment: Antiviral activity against HIV-1 infected with HTLVIIIB
It is filed as functional, organism-based.

The test system of experiment [6] is Human immunodeficiency virus 1. Kind of experiment: Antiviral activity against HIV-1 infected with HTLVIIIB (TIBO). In kind it is functional, organism-based.
Experiment [7] deals with Human immunodeficiency virus 2. Kind of experiment: Antiviral activity against HIV-2 infected with LAV-2 ROD. In kind it is functional, organism-based.
A short description of experiment [8]: In vitro anticoagulant activity determined by clotting test of activated partial thromboplastin time (APTT) on a pool of human plasma. It is filed as functional. In outline:
(§2)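 Activated partial thromboplastin time clotting test on pooled human plasma, run on an automatic coagulometer. Activities were calculated according to the European Pharmacopoeia.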

Experiment [9] concerns MT4. The experiment in a line: Effective concentration to achieve 50% protection of MT-4 cells against the cytopathic effect of HIV-2. It is filed as functional, cell-based. In general terms: Damage to the host cells serves as the signal in cytopathic effect assays.
Experiment [10] relates to Simian immunodeficiency virus. Kind of experiment: Antiviral activity against SIV. It is filed as functional, organism-based.
In experiment [11] the test system is MT4. Kind of experiment: Selectivity index for CC50 (cytotoxic concentration based on reduction of viability of mock-infected MT-4 cells) to that of EC50 against HIV-2. It is filed as functional. In outline:
(§3)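 MT-4 cells at 3 × 10^5 cells/mL were infected with HIV-1 IIIB or HIV-2 ROD at 100 CCID50/mL, or mock-infected, alongside serial compound dilutions. Viability was read by MTT after 5 days at 37 °C. CC50 comes from mock-infected cells and EC50 from protection against cytopathicity. Index = CC50/EC50.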

For experiment [12], the system named is MT4. Kind of experiment: Effective concentration to achieve 50% protection of MT-4 cells against the cytopathic effect of HIV-1. In kind it is functional, cell-based.
For experiment [13], the system named is MT4. Kind of experiment: Selectivity index for CC50 (cytotoxic concentration based on the reduction of the viability of mock-infected MT-4 cells) to that of EC50 against HIV-1. It is filed as functional. In outline:
as §3

For experiment [14], the system named is HuT78. Kind of experiment: Giant-cell formation between persistently HIV-2 infected HUT-78 cells and uninfected MOLT-4 cells. It is filed as functional, cell-based. The note with it: Homo sapiens, HuT78; read-out: EC50. In outline: as §1
Experiment [15] can be described thus: In vitro anticoagulant activity was determined by the clotting test of activated partial thromboplastin time (APTT) on a pool of human plasma; 1-2. In kind it is functional. In outline: as §2
Setting [16] is: Homo sapiens, HuT78, read-out: EC50.
The mark [17] stands for this setting: Homo sapiens, MT4, read-out: EC50.

For the molecule `CCCC(=O)OC/C(=C\C(=O)[O-])O[C@H]1O[C@H](COS(=O)(=O)[O-])[C@@H](O[C@@H]2O[C@@H](C(=O)[O-])[C@@H](O[C@H]3O[C@H](COS(=O)(=O)[O-])[C@@H](O[C@@H]4O[C@@H](C(=O)[O-])[C@@H](O[C@H]5O[C@H](CS(=O)(=O)[O-])[C@@H](O)[C@H](OC(=O)CCC)[C@H]5NS(=O)(=O)[O-])[C@H](OC(=O)CCC)[C@H]4OS(=O)(=O)[O-])[C@H](OC(=O)CCC)[C@H]3NS(=O)(=O)[O-])[C@H](OC(=O)CCC)[C@H]2OS(=O)(=O)[O-])[C@H](OC(=O)CCC)[C@H]1NS(=O)(=O)[O-].[Na+].[Na+].[Na+].[Na+].[Na+].[Na+].[Na+].[Na+].[Na+].[Na+].[Na+]` (stereo in doubt; 4g), the EC50 was 1.3 µg/mL in experiment [1]; 31.9 µg/mL in the experiment on HuT78 [2] (hut78); 0.9 µg/mL in experiment [3]; 0.1 µg/mL in experiment [4]; 0.1 µg/mL in experiment [5]; 0.3 µg/mL in experiment [6]. In addition, the values for the EC50 (in [7]; in the experiment with MT4 [9] (mt4); in experiment [10]) were 0.7 µg/mL, 0.17 µg/mL and 5.9 µg/mL, respectively. The molecule further had an APTT in [8] of 8.5 IU mg-1. The Selectivity index in the experiment with MT4 [11] is above 2141.

With `CC(=O)OC/C(=C\C(=O)[O-])OC1OC(COS(=O)(=O)[O-])C(OC2OC(C(=O)[O-])C(OC3OC(COS(=O)(=O)[O-])C(OC4OC(C(=O)[O-])C(OC5OC(CS(=O)(=O)[O-])C(O)C(OC(C)=O)C5NS(=O)(=O)[O-])C(OC(C)=O)C4OS(=O)(=O)[O-])C(OC(C)=O)C3NS(=O)(=O)[O-])C(OC(C)=O)C2OS(=O)(=O)[O-])C(OC(C)=O)C1NS(=O)(=O)[O-].[Na+].[Na+].[Na+].[Na+].[Na+].[Na+].[Na+].[Na+].[Na+].[Na+].[Na+]` (stereo not given), the EC50 in [1] was 4.3 µg/mL; with HuT78 [2] (setting [16]) it was 165 µg/mL; in experiment [3], 1.5 µg/mL; in experiment [4], 1.3 µg/mL; in [5], 0.5 µg/mL; in [6] it was 0.6 µg/mL. In addition, the EC50 in experiment [7] amounted to 2.2 µg/mL; with MT4 [12] (setting [17]) it was 0.53 µg/mL; in the experiment with MT4 [9] (setting [17]), 0.59 µg/mL; in [10], 7.4 µg/mL. In [8], this molecule registered an APTT of 10 IU mg-1. The Selectivity index in the experiment with MT4 [13] is given as above 943; in the experiment on MT4 [11], above 847.

Turning to `O=C([O-])/C=C(\CO)OC1OC(COS(=O)(=O)[O-])C(OC2OC(C(=O)[O-])C(OC3OC(COS(=O)(=O)[O-])C(OC4OC(C(=O)[O-])C(OC5OC(COS(=O)(=O)[O-])C(O)C(O)C5NS(=O)(=O)[O-])C(O)C4OS(=O)(=O)[O-])C(O)C3NS(=O)(=O)[O-])C(O)C2OS(=O)(=O)[O-])C(O)C1NS(=O)(=O)[O-].[Na+].[Na+].[Na+].[Na+].[Na+].[Na+].[Na+].[Na+].[Na+].[Na+].[Na+]` (stereo in doubt; 2a), the EC50 was 17.9 µg/mL in experiment [1]; above 500 µg/mL with HuT78 [2] (hut78); 11.7 µg/mL in [3]; 0.3 µg/mL in [4]; 1.5 µg/mL in experiment [5]; 1.5 µg/mL in experiment [6]. For the same molecule, the 50% effective concentration (EC50) in experiment [7] is above 250 µg/mL; with MT4 [12] (mt4), 1.53 µg/mL; with MT4 [9] (mt4) it was 6.3 µg/mL; in experiment [10], 150 µg/mL. Besides, the APTT in experiment [8] is 4 IU mg-1. Moreover, the Selectivity index with MT4 [13] is on record as above 327; in the experiment on MT4 [11], above 80.

Take `CCCC(=O)OC/C(=C\C(=O)OCc1ccccc1)OC1OC(COS(=O)(=O)[O-])C(OC2OC(C(=O)OCc3ccccc3)C(OC3OC(COS(=O)(=O)[O-])C(OC4OC(C(=O)OCc5ccccc5)C(OC5OC(COS(=O)(=O)[O-])C(O)C(OC(=O)CCC)C5NS(=O)(=O)[O-])C(OC(=O)CCC)C4OS(=O)(=O)[O-])C(OC(=O)CCC)C3NS(=O)(=O)[O-])C(OC(=O)CCC)C2OS(=O)(=O)[O-])C(OC(=O)CCC)C1NS(=O)(=O)[O-].[Na+].[Na+].[Na+].[Na+].[Na+].[Na+].[Na+].[Na+]` (stereo not given): the EC50 turned out to be 1.3 µg/mL in experiment [1]; 1 µg/mL with HuT78 [2] (setting [16]); 1 µg/mL with HuT78 [14]; 1.1 µg/mL in experiment [3]; 0.2 µg/mL in experiment [4]; 0.2 µg/mL in experiment [5]. In addition, the concentration giving a half-maximal response (EC50) in [6] came to 0.7 µg/mL; in experiment [7], 0.9 µg/mL; with MT4 [12] (setting [17]), 0.36 µg/mL; with MT4 [9] (setting [17]), 0.42 µg/mL; in [10], 10.2 µg/mL. The molecule also yielded an APTT in [8] of 4 IU mg-1. Also, the Selectivity index is listed as above 1389 in the experiment on MT4 [13] and above 1190 with MT4 [11].

For the molecule `COC1C(NC(C)=O)C(OC2C(C(=O)[O-])OC(OC3C(NC(C)=O)C(OC4C(C(=O)[O-])OC(C)C(O)C4O)OC(CO)C3OS(=O)(=O)[O-])C(O)C2O)OC(CO)C1OS(=O)(=O)[O-].[Na+].[Na+].[Na+].[Na+]` (stereo not given), the EC50 is above 500 µg/mL in the experiment on HuT78 [2] (setting [16]), above 625 µg/mL in the experiment with MT4 [12] (setting [17]) and above 625 µg/mL with MT4 [9] (setting [17]). This molecule also registered an APTT in [15] of 1 IU mg-1.

The record behind these values is ChEMBL document CHEMBL1126896, “Preparation and anti-HIV activity of O-acylated heparin and dermatan sulfate derivatives with low anticoagulant effect” (J Med Chem, 1993).
